HSV replic up = enhancers of HSV replication in host cells, fold increase, host cell viability; HSV replication augmentation in cells; maximum fold increase; 0.005% of 220,000 active; in the data active means maximum fold increase above about 1.5; inconclusive means no clear call, values can overlap the other calls; tested in PC3 cells
HSF1 activator = HSF-1 activators, primary screen, NIH3T3-HGL cells, MG132 stress, luminescence, single point | activation, % at 9 µM | NIH3T3-HGL HSF-1 luciferase reporter, 8 h; 100% = twice DMSO control signal | 1.7% of 300,000 active | AID 504408, 2011;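 active means mean replicate activation of at least 50% with a set share of replicates each reaching 50%; inconclusive means only one of those two conditions met; inactive means mean below 50% and too few replicates reaching it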;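 further: 0% = median of the neutral control wells and 100% = twice that signal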
HSF1 inhib = HSF1 inhibitors in luciferase reporter cells, primary screen, cell-based, NIH3T3, luminescence. NIH3T3-HGL HSE-luciferase, MG132-induced, luminescence 8 h; active compounds read low. activity change, negative = inhibition, % at 7.5 µM (by protocol). 0.77% of 300,000 active;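 active means more than half of replicate wells show activity change below -50%, luminescence cut by over half; inconclusive means some wells, but at most half, below -50%; inactive means no replicate well below -50%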;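 further: luciferase reports HSF-1 transcriptional activity via heat shock element; 0% = median of DMSO wells and -100% = zero luminescence signal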
Hsp70 act = Hsp70 transcriptional activators, primary screen, cell-based, HeLa, Hsp70 promoter luciferase, luminescence, 10 µM; HeLa Hsp70 promoter luciferase reporter; scaled: vehicle 0, proteasome-inhibitor control 100%; activation, % at 10 µM; 0.04% of 200,000 active;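 active means activation above the mean across all tested compounds plus 3 SD, cutoff set per campaign, cut at about 5.5% in these data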;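 further: 100% = MG132 at 30 µM as the positive control and 0% = DMSO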
Rad51 HR inh = human RAD51 strand exchange inhibitors, primary screen, biochemical, fluorescence | AID 1385, 2008 | DNA repair protein RAD51 homolog 1 (Homo sapiens), Q06609 | 0.085% of 200,000 active | inhibition, % at 10 µM | hRad51 DNA strand exchange, fluorescence dequenching;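 active means inhibition above 40% at the single screening dose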;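 further: 0% = DMSO control wells and 100% = blanks with heterologous ssDNA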
Target sequence (Q06609 whole entry, looked up): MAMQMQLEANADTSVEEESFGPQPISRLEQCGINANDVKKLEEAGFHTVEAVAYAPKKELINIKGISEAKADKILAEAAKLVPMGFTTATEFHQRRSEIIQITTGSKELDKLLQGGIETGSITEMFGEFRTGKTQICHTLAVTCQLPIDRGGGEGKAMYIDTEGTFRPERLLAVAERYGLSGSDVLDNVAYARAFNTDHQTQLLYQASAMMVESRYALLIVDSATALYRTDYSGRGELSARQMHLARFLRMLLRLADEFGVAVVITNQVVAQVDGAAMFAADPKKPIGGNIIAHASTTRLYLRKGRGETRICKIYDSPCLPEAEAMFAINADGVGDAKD
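System: human Rad51 nucleoprotein filaments preassembled on unlabelled ssDNA. Reagent: labelled 47-mer dsDNA for strand exchange. Schedule: 30-min compound preincubation and 15-min exchange, both room temperature. Measured by: FRET fluorescence dequenching, excitation 485 nm, emission 520 nm. Read-out: Fluorescence-based percent inhibition, control- and blank-normalised. Benchmarks: plate controls and plate blanks.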
Mdm2 ligase inh = MDM2-luciferase reporter signal enhancers, primary screen, MDM2 E3 ligase inhibitor project, cell-based, luminescence, 1536-well | E3 ubiquitin-protein ligase Mdm2 (Homo sapiens), Q00987 | cell-based MDM2 ubiquitination luciferase reporter, 2 h; 0 = plate control, 100 = twice control, blank-subtracted | signal enhancement, % at 5 µM | 0.11% of 210,000 active;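 active means signal enhancement of 30% or more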;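 further: luminescence tracks abundance of the self-degrading MDM2-luciferase fusion protein; higher signal means inhibition of MDM2 E3 ligase activity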
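Timing – 2 h compound exposure at 37 °C · Assay system – mammalian cells stably expressing self-ubiquitinating, self-degrading MDM2 E3–luciferase fusion · Amount – 2000 cells seeded into each well · Measure – % luminescence enhancement versus blank-corrected plate control mean · Measured by – SteadyLite luminescence, 15 min reagent step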
* hit, by the source's call; i = inactive; ? = inconclusive; · = not tested or not shown. Rows were chosen to be rich in hits. Some 2.6% of all compounds tested hit in one or more screens of this group.

SMILES	HSV replic up	HSF1 activator	HSF1 inhib	Hsp70 act	Rad51 HR inh	Mdm2 ligase inh
COc1cccc(N/C(SCc2ccccc2F)=C(/C#N)C(=O)NCc2cccs2)c1	i	63.4*	27.6	-0.2	3.8	-2.9
Cc1cccc(NC(=O)C2SC(=Nc3c(C)cccc3C)C(C(=O)N3CCOCC3)=C2N)c1 (stereo not drawn)	i	-70.6	-71.7*	0.1	-2.0	-19.1
CCN(CC)C(=O)Cn1cc(C(=O)C(=O)N2CCN(c3ccc(OC)cc3)CC2)c2ccccc21	·	5.0	-16.1	·	·	·
Fc1ccc(Nc2c(-c3ccco3)nc3ccccn23)cc1	i	61.9*	32.5	-0.3	4.0	2.8
Cc1cc(/C=C2\SC(=S)N(C)C2=O)c(C)n1-c1ccc(O)cc1	·	-50.7	-51.8*	·	-40.1	-74.5
COCCn1c(=O)[nH]c2cc(C(=O)NCCc3ccc(S(N)(=O)=O)cc3)ccc2c1=O	i	-4.9	2.3	-0.2	3.0	-8.1
C#Cc1ccc([C@@H]2C=C(C(=O)OCC=C)O[C@H](OCc3ccc(CO)cc3)C2)cc1	i	-55.9	-42.9	-0.2	-6.8	·
CC(=O)Oc1ccc(Cn2cnc3cc4ccccc4cc32)cc1	i	67.5*	39.9	0.0	4.5	-1.7
COc1ccc(/C=N/NC(=O)c2cccnc2)c(C(=O)O)c1OC	i	72.6*	29.2	·	11.6	-1.5
O=C(Nc1cccc(-c2nc3ccccc3s2)c1)C1=COCCO1	i	8.8	10.4	0.0	-3.1	10.3
Cc1cc(C(=O)CSc2nc3ccccc3c(=O)[nH]2)c(C)n1CC1CCCO1 (stereo not drawn)	i	58.8*	22.3	0.1	10.2	-12.9
COc1ccc2[nH]c(=O)c(CN(C(=O)COc3ccccc3)C(C)C)cc2c1	i	63.6*	34.3	-0.1	9.5	-17.7
CCS(=O)(=O)N1CCc2nc(-c3ccccc3)sc2C1	·	62.5*	30.5	·	·	·
c1ccc(-c2nc3c(ccc4ccccc43)[nH]2)nc1	i	58.3*	32.9	0.9	0.3	-9.9
COC(=O)CS(=O)(=O)c1nnc([C@H](Cc2ccccc2)NC(=O)OC(C)(C)C)o1	i	?	34.6	-0.1	11.7	4.7
CCN(C(=O)CCc1nnc2ccc(NCc3ccco3)nn12)c1ccccc1	·	3.9	1.5	·	·	·
CCS(=O)(=O)N1CCCC(C(=O)c2ccc(OC)cc2C)C1 (stereo not drawn)	i	5.0	0.2	-0.3	-1.9	-12.4
O=C(NCc1c(Cl)cccc1Oc1ccccc1)c1ccccc1	i	-1.0	-3.5	·	-1.8	-18.0
C/C(=C\C(=O)c1ccc(C)cc1)NCc1ccc(F)cc1	i	6.0	5.7	-0.2	2.3	·
COc1cc(CNCCc2ccccc2)cc(Cl)c1OCc1ccccc1	i	10.2	3.8	-0.1	-4.6	-36.0
CN(c1ccccc1)c1nc(N)c(C#N)c(CC#N)c1C#N	i	69.3*	47.1	-0.3	-1.9	-10.7
O=C(C#Cc1ccccc1)Nc1cccc(F)c1	·	81.6*	44.4	·	·	·
CCOC(=O)C1CCN(C(=O)CCCn2nc(CC)n3c(cc4occc43)c2=O)CC1	·	-14.0	-1.3	·	·	·
O=c1[nH]c(COc2ccccc2)nc2ccccc12	·	26.9	10.9	·	·	·
CC(C)CNC(=S)N1CCN(C(c2ccccc2)c2ccccc2)CC1	i	19.7	-4.2	-0.4	0.5	0.1
CCOC(=O)C(NC(C)=O)(Nc1ccc(S(=O)(=O)Nc2cc(C)on2)cc1)C(F)(F)F (stereo not drawn)	i	0.3	-3.4	0.0	40.9*	2.0
O=C(CN(Cc1ccccc1)S(=O)(=O)c1ccc(S(=O)(=O)N2CCOCC2)cc1)Nc1ccccc1	i	20.1	-5.0	-0.5	-5.8	-15.9
CCC1(c2ccc(F)cc2)NC(=O)N(CC(=O)c2cc(C)n(C3CC3)c2C)C1=O (stereo not drawn)	·	12.6	7.9	·	·	·
COCCn1c(SCC(=O)NC2CCCCC2)nc2c(c1=O)SCC2	·	57.9*	22.8	·	·	·
c1ccc(-c2nccc3ccccc23)cc1	·	11.8	-6.4	·	·	·

Bioassay records as filed in PubChem.
